Source: PubChem BioAssay
Compounds with a hit are over-represented: about 3.5% of the library has one in this group of screens.
MrgX1 ag: activates human MrgX1 receptor signaling | 0.44% of 310,000 active | MrgX1-HEK293 cells, Fluo-4 calcium fluorescence, agonist mode; active compounds read high | AID 588627 | Q96LB2 | B-score at 10 µM;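 active = calcium response B-score plate-corrected fluorescence ratio at least 3 library SD, with starting fluorescence B-score inside 5 SD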
Target sequence (Q96LB2 whole entry, looked up): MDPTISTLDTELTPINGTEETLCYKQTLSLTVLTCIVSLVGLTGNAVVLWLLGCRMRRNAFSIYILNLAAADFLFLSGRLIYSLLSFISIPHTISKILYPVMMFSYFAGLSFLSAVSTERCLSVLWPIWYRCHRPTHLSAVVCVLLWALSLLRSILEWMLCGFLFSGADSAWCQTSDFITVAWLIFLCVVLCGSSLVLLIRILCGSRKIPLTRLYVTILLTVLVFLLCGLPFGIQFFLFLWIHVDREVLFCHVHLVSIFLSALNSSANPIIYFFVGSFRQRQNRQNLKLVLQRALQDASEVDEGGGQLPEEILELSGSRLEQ
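Material: MrgX1-expressing HEK293 cells; input: 15,000 cells per well; doses: test compound given as first of three sequential additions; schedule: overnight plating before 1 h dye loading; technique: Fluo-4 NW calcium-flux fluorescence, kinetic read; evaluation: baseline-normalised fluorescence change ratio, B-scored; control set: plate-wise positive and negative controls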
MrgX1 allo act: human MrgX1 positive allosteric modulation, primary screen. Q96LB2. MrgX1-HEK293, Fluo-4 calcium flux, FDSS; active compounds read high. B-score at 10 µM. 0.63% of 310,000 active. AID 588675;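 active = plate-corrected calcium response at least 3 library SD above typical, normal starting fluorescence, not activating the receptor alone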;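 also: compound read alongside a low EC10 to EC30 dose of BAM8-22 agonist; peak minus trough fluorescence over baseline measured at the second addition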
RGS4 pot: potentiators or activators of RGS4. HEK293 M3R/inducible RGS4, carbachol calcium flux Fluo4; active compounds read low. B-score at 10 µM. 0.92% of 310,000 active;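 active = B-score of the integrated calcium signal more than 4 SD below the library mean, with starting fluorescence not abnormally high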;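 also: negative B-score means reduced calcium response which marks RGS4 activation or potentiation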
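Material: M3R-expressing HEK293 line, RGS4 induced by doxycycline | Schedule: Overnight RGS4 induction, 30 min dye load 37 °C, 20 min compound RT | Measured by: Fluo4 fluorescence kinetic imaging of calcium | Read-out: Integrated calcium ratio converted to B score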
RGS4 inh: inhibitors of human RGS4 | HEK293 M3R/RGS4 inducible, Fluo-4 calcium flux; active compounds read high; triggered by carbachol at its EC20 | B-score at 10 µM | 0.45% of 310,000 active;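 active = B-score, a plate-corrected calcium signal, over three deviations above library mean, with baseline fluorescence within five deviations of library mean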;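 also: RGS4 expression induced by doxycycline in cells with stable M3 receptor; B-score is computed from the integrated fluorescence ratio over baseline after carbachol; higher B-score means a larger calcium signal and so more RGS4 inhibition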
Target sequence (P49798 whole entry, looked up): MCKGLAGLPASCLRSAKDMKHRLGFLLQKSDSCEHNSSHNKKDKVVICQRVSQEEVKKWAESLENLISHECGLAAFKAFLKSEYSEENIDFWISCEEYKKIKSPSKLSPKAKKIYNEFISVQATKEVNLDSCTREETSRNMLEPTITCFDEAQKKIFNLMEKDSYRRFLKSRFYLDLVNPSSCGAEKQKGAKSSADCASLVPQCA
MrgX1 antag: human MrgX1 receptor antagonism, primary screen. Q96LB2. MRGX1-HEK293 calcium flux, Fluo-4, BAM8-22 antagonism; active compounds read low. B-score at 10 µM. 1.3% of 310,000 active;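 active = calcium-response B-score plate-corrected more than 3 library SD below zero, starting fluorescence within 5 deviations, no agonist response on first addition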;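 also: peak minus trough fluorescence over baseline after final BAM8-22 challenge near maximal dose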
RGS4 block valid: validation of RGS4 inhibitors | calcium response, % at 10 µM | shares compounds with RGS4 inh | HEK293 M3R/RGS4, carbachol calcium Fluo-4 fluorescence; carbachol added at its EC20; 0 = buffer wells, 100 = carbachol control | 65% of 1,700 active | AID 492999;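 active = duplicate-averaged calcium response above the buffer-only control mean plus 5 SD of those controls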;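 also: integrated fluorescence ratio F max minus min over baseline F0; higher response in RGS4-induced cells means RGS4 inhibition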
RGS4 uninduced: non-induced cell nonspecific activity of RGS4 inhibitors | shares compounds with RGS4 inh | HEK293 M3R non-induced, carbachol calcium Fluo-4; submaximal (EC20) carbachol stimulus; buffer wells 0%, carbachol control wells 100% | activity (percent), % at 10 µM | 20% of 1,900 active | AID 493000; call rule not given here;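 also: RGS4 induction absent so cells express M3R without RGS4; higher means more calcium signal and flags a non-specific hit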
M3R basal Ca ctr: second RGS4 inhibitor counter-screen in uninduced cells lacking carbachol; calcium response (agonist-mode artifact), % at 10 µM; HEK293 M3R/RGS4 non-induced, Fluo-4 calcium, no carbachol; normalised: buffer wells 0%, carbachol wells 100%; AID 493001; 22% of 1,900 active; shares compounds with RGS4 inh;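 active = duplicate-averaged calcium rise in uninduced cells above buffer wells' mean plus 5 SD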
Hits are given with their value; - = inactive; . = no result given.

SMILES	MrgX1 ag	MrgX1 allo act	RGS4 pot	RGS4 inh	MrgX1 antag	RGS4 block valid	RGS4 uninduced	M3R basal Ca ctr
O=c1[nH]c(=O)n(-c2ccccc2)c(O)c1/C=C1/C(c2ccccc2)=Nc2ccccc21	42.3	-	-	9.13	-	30.5%	-	16.0%
CC1CN(c2ccc([N+](=O)[O-])c3cccnc23)CC(C)N1 (stereo unspecified)	-	-	-	5.8	-	-	-	-
Cc1ccc2[nH]c3c(c2c1)CN(C(=O)CN1C[C@H]2C[C@@H](C1)c1cccc(=O)n1C2)CC3	-	-	-	-	-	.	.	.
CCCCn1c(O)c(C(C)=NCC2CCCO2)c(=O)[nH]c1=O (stereo unspecified)	-	-	-	-	-	.	.	.
Cc1cc(C)cc(N2C(=O)NC(=O)/C(=C/c3cccn3-c3ccc(Cl)cc3)C2=O)c1	-	-	-	-	-	-	-	-
O=C1NC(=O)C(=Cc2ccc(-c3ccc(Cl)cc3)o2)C(=O)N1	-	-	-	14	-	16%	-	8.5%
O=C1NC(=O)C(=Cc2ccc3c(c2)OCO3)C(=O)N1	-	-	-	-	-	.	.	.
c1cncc(C2Nc3cccc4cccc(c34)N2)c1	-	-	-	-	-	.	.	.
COc1ccc(-n2c(-c3ccc(C)cc3)nc3ccccc3c2=O)cc1	-	-	-	-	-	.	.	.
COc1ccc(OC)c(N2C(=O)NC(=O)/C(=C/c3ccc([N+](=O)[O-])s3)C2=O)c1	-	-	-	5.8	-	15%	-	-
O=c1cccc2n1CC1CC2CN(S(=O)(=O)c2ccc(F)cc2)C1 (stereo unspecified)	-	-	-	-	-	.	.	.
Cc1c(/C=N/O)c2ccccc2n1C	-	-	-	-	-	.	.	.
O=c1oc2ccccc2c(O)c1C(c1ccc([N+](=O)[O-])cc1)c1c(O)c2ccccc2oc1=O	.	.	-	4.9	.	30%	-	-
O=C1NC(=O)N(Cc2ccccc2Cl)C(=O)/C1=C/c1cccs1	-	-	-	-	-	.	.	.
CCN(CC)c1ccc(N=Cc2c(O)n(-c3cc(OC)ccc3OC)c(=O)[nH]c2=O)cc1	-	-	-	-	-	.	.	.
CC(C)CN(CC(C)C)c1ccc(C=C2C(=O)NC(=S)NC2=O)cc1[N+](=O)[O-]	-	-	-	-	-	.	.	.
O=C1NC(=O)N(c2ccc3c(c2)OCO3)C(=O)/C1=C/c1cccs1	-	-	-	13	-	18%	34%	-
CC(C)CN(C(=O)CN1CC=C(c2ccccc2)CC1)c1c(N)n(CC(C)C)c(=O)[nH]c1=O	-	-	-	-	-	.	.	.
FCCN(CCF)c1cccc(Cl)c1	-	-	-	-	-	.	.	.
O=C(Cn1cc(C=C2C(=O)NC(=O)NC2=O)c2ccccc21)NCC1CCCO1 (stereo unspecified)	-	-	-	-	-	.	.	.
CCN(CC)c1ccc(C=C2C(=O)NC(=S)NC2=O)cc1	-	-	-	36	-	56%	30%	-
CC(C)COC(=O)c1ccccc1C(=O)OCC(C)C	-	-	-	-	-	.	.	.
Cc1ccc(/C=C2\C(=O)NC(=O)N(CCc3ccc(F)cc3)C2=O)o1	-	-	-	-	-	.	-	8.5%
Cc1ccc(N2C(=O)NC(=O)/C(=C\C=C\c3ccco3)C2=O)cc1	-	-	-	-	-	.	-	12%
Cc1nn(Cc2ccccc2)c(C)c1C=C1C(=O)NC(=S)NC1=O	-	-	-	14	-	70%	-	8.0%
SMILES	MrgX1 ag	MrgX1 allo act	RGS4 pot	RGS4 inh	MrgX1 antag	RGS4 block valid	RGS4 uninduced	M3R basal Ca ctr
CCOC(=O)C1=C(N)Oc2ccccc2C12C(=O)N(CC(=O)OC)C(CC(=O)OC)=C2C(=O)OC (stereo unspecified)	-	-	-	-	-	.	.	.
COc1ccc(NP(=O)(Oc2ccc(Cl)cc2)Oc2ccc(Cl)cc2)cc1OC	-	-	-	12	-	42%	-	-
COc1ccc(N2C(=O)/C(=C/c3ccc(C)o3)C(=O)NC2=S)cc1	.	.	-	-	.	.	33%	12%
CC(=O)N1N=C(c2cccnc2)OC1c1ccccc1Cl (stereo unspecified)	-	-	-	-	-	.	.	.
O=C1NC(=O)N(Cc2ccc(F)cc2)C(=O)/C1=C/c1cccs1	-	-	-	30	-	15%	-	-
CCN(CC)CCCN=C(C)c1c(O)n(-c2ccc(C)cc2)c(=O)[nH]c1=O	-	-	-	-	-	.	.	.
Cc1c(C=C2C(=O)N(C)C(=S)N(C)C2=O)c2ccccc2n1CC(=O)NCC1CCCO1 (stereo unspecified)	-	-	-	5.1	-	54%	-	24%
C=C1C(=O)O[C@@H]2C[C@@H](C)[C@@H]3C=CC(=O)[C@@]3(C)[C@@H](OC(=O)CC(=O)O[C@H]3[C@@H]4C(=C)C(=O)O[C@@H]4C[C@@H](C)[C@@H]4C=CC(=O)[C@]43C)[C@H]12	-	-	-	-	-5.3	.	-	11%
O=C1NC(=O)C(=Cc2coc3ccc(O)cc3c2=O)C(=O)N1	-	-	-	5.3	-	8.5%	-	-
O=C(c1ccc2c(=O)n(Cc3ccc4c(c3)OCO4)c(=S)[nH]c2c1)N1CCC2(CC1)OCCO2	-	-	-	-	-	.	.	.
Cc1ccc(/C=C2\C(=O)NC(=S)N(c3cccc(F)c3)C2=O)o1	-	-	-	16	-	34%	-	-
COc1cc2c(cc1/C=C/[N+](=O)[O-])OCO2	.	.	-	12	.	36%	43%	74%
O=C1NC(=O)C(=Cc2ccc(-c3ccc(F)cc3O)o2)C(=O)N1	-	-	-	40	-	74%	32%	10%
COc1ccc(C2CC(c3c(O)n(CCc4ccccc4)c(=O)[nH]c3=O)=NN2)cc1OC (stereo unspecified)	-	-	-	8.1	-	-	-	-
C=C(CC1CC(O)[C@]2(C)OC3CC4OC5C[C@]6(C)O[C@]7(C)CCC8OC9C[C@]%10(C)OC%11C(C)=CC(=O)OC%11CC%10OC9C[C@@H](C)C8OC7CC6O[C@]5(C)C/C=C\C4OC3CC2O1)C(=O)O (stereo partly specified)	-	-	-	-	-	-	-	-
O=C1NC(=O)N(c2ccccc2)C(=O)/C1=C/C=C/c1ccco1	-	-	-	-	-	.	.	.
